Experimental data pooled from the literature.
TMEM97: Sigma intracellular receptor 2 (TMEM97, Homo sapiens, UniProt Q5BJF2)
PTGS2: Prostaglandin G/H synthase 2 (PTGS2, Homo sapiens, UniProt P35354)
CHRM3: Muscarinic acetylcholine receptor M3 (CHRM3, Homo sapiens, UniProt P20309)

SMILES	target	test	conditions	measurement	result
CN[C@@H](C)[C@@H](O)c1ccccc1	TMEM97	ligand displacement, radioligand		Ki	> 10 µM
C[C@@H]1NC(=O)[C@H](CC(N)=O)NC(=O)[C@H](Cc2ccccc2)NC(=O)[C@@H]2Cc3ccccc3CN2C(=O)[C@H](CCCNC(=N)N)NC(=O)[C@@H]2CCCN2C(=O)[C@H]2CCCN2C(=O)[C@H](Cc2ccccc2)NC1=O	Melanocyte-stimulating hormone receptor (Mc1r, Mus musculus, UniProt Q01727)	reporter gene, agonist		EC50	> 100 µM
O=c1[nH]c2ccccc2n1CCCN1CCC(n2c(=O)[nH]c3cc(Cl)ccc32)CC1	Alpha-1D adrenergic receptor (ADRA1D, Homo sapiens, UniProt P25100)	cell-free assay		Ki	0.71 µM
CN1C(=O)C(=Cc2cn(-c3nc(N4CCCC4)nc(N4CCOCC4)n3)c3ccccc23)C(=O)N(C)C1=O	PTGS2	enzyme activity, inhibitor		IC50	6 µM
Clc1cccc(N2CCNCC2)c1Cl	CHRM3	ligand displacement, radioligand	cell membranes	Ki	25.1 µM
CN1CC[C@@]23CCCC[C@@H]2[C@@H]1Cc1ccc(O)cc13	TMEM97	ligand displacement, radioligand		Ki	2.94 µM
CCCCCCCCCCCCNCCCc1ccc([N+](=O)[O-])cc1	CHRM3	ligand displacement, radioligand		Ki	3.3 µM
CN1C(=O)C(=Cc2cn(-c3nc(Cl)nc(N4CCOCC4)n3)c3ccccc23)C(=O)N(C)C1=O	PTGS2	enzyme activity, inhibitor		IC50	0.1 µM
